SMARCA2 activ: increases SMARCA2 function in MMTV reporter cells. MG213 cells, MMTV-luciferase reporter, dexamethasone, overnight. activation, % at 9.1 µM. actives 1% (n = 370,000). AID 652017; in the data active = activation above about 7.8%;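 also: 0% = vehicle wells and 100% = reference activator wells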
CR mimetic SO: yeast age-related superoxide inhibition as caloric restriction mimetic; AID 2690; superoxide response (% of plate mean), % at 10 µM; actives 0.18% (n = 330,000); S. cerevisiae aged cells, superoxide DHE fluorescence; active compounds read low;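 active = superoxide response under a set limit, about three screen SD below normal, cut at about 65% in these data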;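 also: yeast aged for seven days with compound at 30 °C before DHE staining; 100% = average MFI of all compound-treated wells on the plate with controls excluded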
Hep lipid drop: hepatic lipid droplet formation modulation. inhibition, % at 6.5 µM. AML12 mouse hepatocytes, oleate lipid droplets, BODIPY imaging. actives 0.4% (n = 240,000). AID 1656;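 active = lipid droplet intensity inhibited by at least 50%, with more than 500 cells counted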
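Test system: AML12 hepatocytes (mouse); reagent: oleate loading, 100 µM; dosing: one dose, 6.5 µM compound; incubation: overnight exposure; signal: fluorescence imaging, 20x objective, two fields per well; read-out basis: % inhibition of corrected integrated BODIPY droplet signal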
SR-BI HDL uptake: mouse SR-BI HDL lipid transfer inhibition | ldlA[mSR-BI] CHO cells, DiI-HDL uptake fluorescence, 3 h | inhibition, % at 12.5 µM | actives 0.96% (n = 320,000) | AID 488896;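 active = mean replicate inhibition of at least 70% and a set share of replicates each scoring 70 or more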;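 also: 0% = median of neutral control wells and 100% = median of positive control wells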
Target sequence (Q61009 whole entry, looked up): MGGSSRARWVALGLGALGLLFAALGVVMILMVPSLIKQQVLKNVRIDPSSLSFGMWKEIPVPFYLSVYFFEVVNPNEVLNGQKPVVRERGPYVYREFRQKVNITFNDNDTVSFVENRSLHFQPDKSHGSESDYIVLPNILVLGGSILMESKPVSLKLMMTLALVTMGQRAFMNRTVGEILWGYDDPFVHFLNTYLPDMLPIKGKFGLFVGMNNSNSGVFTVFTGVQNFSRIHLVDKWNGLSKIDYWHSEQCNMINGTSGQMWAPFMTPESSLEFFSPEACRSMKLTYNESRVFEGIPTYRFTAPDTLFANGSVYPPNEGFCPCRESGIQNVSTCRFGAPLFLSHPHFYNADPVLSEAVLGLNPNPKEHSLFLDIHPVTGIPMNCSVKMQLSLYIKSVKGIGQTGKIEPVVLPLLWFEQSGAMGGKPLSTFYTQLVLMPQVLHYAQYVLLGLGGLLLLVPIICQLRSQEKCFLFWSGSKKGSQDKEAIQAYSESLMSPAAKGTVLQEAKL
SR-BI uptake up: enhances SR-BI lipid uptake from DiI-HDL; CHO ldlA[mSR-BI] cells, DiI-HDL uptake fluorescence, 3 h; 100 = double the neutral-control signal; activation, % at 12.5 µM; actives 0.096% (n = 320,000);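 active = mean replicate activation of at least 60% and every replicate at or above 60%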;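 also: 0% = median plate neutral-control signal and 100% = twice that signal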
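Assay system: LDL receptor-deficient CHO ldlA cells overexpressing murine SR-BI / Medium: BSA-supplemented, HEPES-buffered Ham's F12, pH 7.4 / Probe or stimulus: DiI-labelled HDL at 10 µg/mL final / Timing: compound with DiI-HDL co-incubation, 3 h at 37 °C / Technique: bottom-read cell fluorescence after medium removal, ex 550/em 595 nm / Measure: HDL uptake via cellular fluorescence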
AHR act: activators of human aryl hydrocarbon receptor | AID 2796 | activation, % at 5 µM | AHR-responsive luciferase reporter cells, luminescence | P35869 | actives 2.5% (n = 320,000); in the data active = activation above about 47%;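 also: 0% = vehicle wells and 100% = reference agonist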
SMARCA2 conf: confirmation of SMARCA2 (BRM) function activators; actives 30% (n = 3,500); shares compounds with SMARCA2 activ; activation, % at 9.1 µM; MG213 cells, MMTV-luciferase with dexamethasone, luminescence, overnight; MG213 cells expressing E1A, Rb sequestered; DMSO wells 0%, reference activator 100%;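 active = activation above its plate's cutoff, the mean activation of tested wells plus 3 SD, cut at about 7.9% in these data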
VP16 Luc act: activates GAL4-VP16 luciferase, flagging SMARCA2 activator hits; AID 686939; activation, % at 9.1 µM; shares compounds with SMARCA2 activ; actives 41% (n = 3,500); HEK293 GAL4-VP16 pG5luc reporter, luciferase luminescence; scaled: DMSO wells 0%, SAHA wells 100%;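 active = activation above the solvent-only control well mean plus 3 SD, averaged across control plates, cut at about 5.2% in these data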
Numbers without * were called inactive. An excerpt weighted towards active compounds, which were near 4.3% of everything screened.

CC(C)(C)C(=O)Nc1ccnn1C1CCN(C(=O)c2ccc(Cl)cc2F)CC1 was read as SMARCA2 activ 14*, CR mimetic SO 96, Hep lipid drop -2, SR-BI HDL uptake -10, SR-BI uptake up 10, AHR act 4, SMARCA2 conf -1 and VP16 Luc act 2.
COc1ccc(CCN(C)C(=O)CCc2nnc(-c3ccccc3)o2)cc1OC was read as SMARCA2 activ 11*, CR mimetic SO 96, Hep lipid drop -8, SR-BI HDL uptake 4, SR-BI uptake up -4, AHR act 15, SMARCA2 conf 13* and VP16 Luc act 7.3*.
CCc1ccc(S(=O)(=O)/N=C2\C=C(NS(=O)(=O)c3ccccc3)C(=O)c3ccccc32)cc1 was read as SMARCA2 activ -3, Hep lipid drop 11, SR-BI HDL uptake -24 and SR-BI uptake up 24.
`COc1nnc(-c2ccc(C)c(S(N)(=O)=O)c2)c2ccccc12` gave SMARCA2 activ -3, CR mimetic SO 100, SR-BI HDL uptake 27, SR-BI uptake up -27 and AHR act 18.
Screening COc1ccc(NC(=O)c2ccc(-c3ccc(-c4noc(C)n4)cc3C)cc2)cc1N1CCN(C)CC1 returned SMARCA2 activ 13*, CR mimetic SO 116, AHR act -6, SMARCA2 conf 17* and VP16 Luc act 0.
For COc1cccc(CNS(=O)(=O)c2c(C)[nH]c(C)c2C(=O)N2CCCCC2)c1 the results were SMARCA2 activ 13*, CR mimetic SO 106, Hep lipid drop -2, SR-BI HDL uptake -21, SR-BI uptake up 21, AHR act 5, SMARCA2 conf -2 and VP16 Luc act 0.
For COc1ccc(C2=Nn3c(nnc3C3CCCCC3)SC2)cc1OC the results were SMARCA2 activ 14*, CR mimetic SO 101, Hep lipid drop 20, SR-BI HDL uptake -10, SR-BI uptake up 10, AHR act 14, SMARCA2 conf 14* and VP16 Luc act 7.3*.
O=C(NCCc1ccccc1)c1coc(=O)c(Br)c1 was read as SMARCA2 activ 27*, CR mimetic SO 100, Hep lipid drop -2, SR-BI HDL uptake -8, SR-BI uptake up 8, SMARCA2 conf -9 and VP16 Luc act 5.
`Cc1ccc(N=N/C(=C\O)C(=O)c2ccncc2)cc1` gave SMARCA2 activ 1, CR mimetic SO 81, Hep lipid drop 13, SR-BI HDL uptake -2, SR-BI uptake up 2 and AHR act 9.
Screening COc1ccc2c(c1)C1(Nc3ccccc3-c3nc4ccccc4n31)C(=O)N2 (stereo unspecified) returned SMARCA2 activ -3, CR mimetic SO 104, Hep lipid drop -26, SR-BI HDL uptake 31, SR-BI uptake up -31 and AHR act 1.
CC1(C)OC(=O)C2=C(C[C@@H](CCC(F)(F)F)O[C@H]2c2ccc(F)cc2)O1 was read as SMARCA2 activ 8.2*, SMARCA2 conf 0 and VP16 Luc act 0.
`O=C(NC1CCCCC1)c1csnn1` gave SMARCA2 activ -7, SR-BI HDL uptake -20 and SR-BI uptake up 20.
For Cc1ccc(SCC(=O)NNC(=O)c2ccccc2)cc1C the results were SMARCA2 activ 9.6*, CR mimetic SO 114, Hep lipid drop 0, AHR act 0, SMARCA2 conf -4 and VP16 Luc act -2.
For COc1ccc(C(=O)c2c(C(F)(F)F)oc3c2C(=O)c2ccccc2C3=O)cc1 the results were CR mimetic SO 197, Hep lipid drop -28, SR-BI HDL uptake 15, SR-BI uptake up -15 and AHR act -15.
For CCCC[C@H]1C2CC(OC(=O)NCCCc3ccccc3)C(C2)[C@H]2CCCCN21 (stereo partly specified) the results were SMARCA2 activ 11*, SMARCA2 conf 0 and VP16 Luc act 1.
Screening CCCN(CCC)CCCNC(=S)Nc1ccc2nc(N3CCCC3)cc(C)c2c1 returned SMARCA2 activ 15*, CR mimetic SO 124, Hep lipid drop 3, SR-BI HDL uptake 1, SR-BI uptake up -1, AHR act 2, SMARCA2 conf 16* and VP16 Luc act -1.
Screening COc1cc(F)c(C2=CC(=O)C[C@H](c3ccc4c(c3)OCO4)C2)cc1F returned SMARCA2 activ 1, CR mimetic SO 97, SR-BI HDL uptake -15, SR-BI uptake up 15 and AHR act 2.
Screening O=C(Nc1ccccc1Cl)c1ccccc1 returned SMARCA2 activ 8.8*, CR mimetic SO 86, Hep lipid drop 5, SR-BI HDL uptake 9, SR-BI uptake up -9, AHR act -4, SMARCA2 conf 2 and VP16 Luc act 5.6*.
For CCOc1cc(CNCCO)c(Cl)cc1OCC(=O)NCCc1ccccc1 the results were SMARCA2 activ -4, CR mimetic SO 97, SR-BI HDL uptake -1, SR-BI uptake up 1 and AHR act 3.
`CC(=O)Nc1ccc2nc(NC(=O)c3cccnc3)sc2c1` gave SMARCA2 activ 11*, CR mimetic SO 97, Hep lipid drop 0, SR-BI HDL uptake 4, SR-BI uptake up -4, AHR act 6, SMARCA2 conf 10* and VP16 Luc act 4.
COC(=O)C1=C(C)N(Cc2ccc(C(F)(F)F)cc2)C(=NCc2ccccc2)NC1c1cccc(Cl)c1 (stereo unspecified) was read as SMARCA2 activ -8.
For COc1cccc(CNC(=O)C[C@H]2CC[C@H]3[C@@H](COc4ccc(NC(=O)c5cccs5)cc4C(=O)N3C)O2)c1 the results were SMARCA2 activ -3.
`NCCN1CCN(S(=O)(=O)c2ccc3c(c2)CCN3C(=O)C2CCC2)CC1` gave SMARCA2 activ -2.
COc1ccccc1N1CCN(/N=C/c2cc([N+](=O)[O-])ccc2Cl)CC1 was read as SMARCA2 activ -1, CR mimetic SO 94, Hep lipid drop 13, SR-BI HDL uptake 37, SR-BI uptake up -37 and AHR act -6.
`O=C(OCc1nc2ccccc2s1)c1cc2ccccc2oc1=O` gave SMARCA2 activ 8.2*, CR mimetic SO 97, Hep lipid drop -1, AHR act 19, SMARCA2 conf 6 and VP16 Luc act 9.1*.
`Clc1ccc2c(c1)-c1ccccc1C1=NCCN12` gave SMARCA2 activ 16*, SMARCA2 conf 313* and VP16 Luc act 5.

Screens (PubChem BioAssay)
